{"source": "paper PMC5110371", "about": "(Nature chemical biology, 2016)", "key": {"[1]": {"test_system": "Gli56 ENO1-deleted glioma cells", "experiment": "Proliferation", "type": "cell-based, human", "conditions": "Supplementary Fig. 9", "method_in_brief": "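Growth was followed by IncuCyte live-cell confluence imaging every 4 h. Initial seeding was 1.5 × 10^3 cells/well in 96-well plates, with duplicate replicates. Cells were cultured in DMEM with 10% FBS. ENO1-intact cell lines were used as comparators.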"}, "[2]": {"target": "Triosephosphate isomerase (Homo sapiens, UniProt P60174)", "sequence (P60174 whole entry)": "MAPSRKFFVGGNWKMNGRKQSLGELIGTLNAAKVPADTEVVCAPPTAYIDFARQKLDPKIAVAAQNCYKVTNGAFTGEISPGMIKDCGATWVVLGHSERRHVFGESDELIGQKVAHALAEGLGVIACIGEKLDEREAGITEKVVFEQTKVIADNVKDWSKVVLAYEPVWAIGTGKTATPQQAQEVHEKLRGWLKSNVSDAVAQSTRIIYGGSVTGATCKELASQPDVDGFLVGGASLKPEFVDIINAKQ", "experiment": "Thermal shift assay, internal control Triosephosphate isomerase", "type": "binding", "conditions": "cell lysates", "method_in_brief": "(§1)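 Lysates of D423 glioma cells overexpressing ENO1 or ENO2 were made in 20 mM Tris-HCl, 1 mM EDTA, 1 mM β-mercaptoethanol, pH 7.4, homogenised, sonicated and cleared at 20,000 g for 10 min. They were diluted 1:100 in enolase assay buffer (10 mM KCl, 5 mM MgSO4, 100 mM triethanolamine, pH 7.4), given test compound or vehicle, and heated 3 min at 50–90 °C. After 20,000 g spin, supernatant was immunoblotted (anti-vinculin, anti-TPI, both 1:3000).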"}, "[3]": {"test_system": "D423 ENO1-rescued glioma cells", "experiment": "Proliferation", "type": "cell-based, human", "method_in_brief": "(§2)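 Cells were seeded at 2 × 10^3 cells/well in 96-well plates and treated for 2 weeks across a concentration range. Medium was then refreshed, and Hoechst 33342 (total cells) plus YO-PRO-1 (apoptotic cells) were added at 1:1000 final dilution for 2 h at 37 °C. Wells were imaged and quantified by high-content imaging. Conditions were run in duplicate and expressed relative to vehicle.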"}, "E. coli": {"test_system": "E. coli", "conditions": "cited from earlier work"}, "fungi": {"test_system": "fungi", "conditions": "cited from earlier work"}, "Enolase 2": {"target": "Enolase 2 (Homo sapiens, UniProt P09104)", "sequence (P09104 whole entry)": "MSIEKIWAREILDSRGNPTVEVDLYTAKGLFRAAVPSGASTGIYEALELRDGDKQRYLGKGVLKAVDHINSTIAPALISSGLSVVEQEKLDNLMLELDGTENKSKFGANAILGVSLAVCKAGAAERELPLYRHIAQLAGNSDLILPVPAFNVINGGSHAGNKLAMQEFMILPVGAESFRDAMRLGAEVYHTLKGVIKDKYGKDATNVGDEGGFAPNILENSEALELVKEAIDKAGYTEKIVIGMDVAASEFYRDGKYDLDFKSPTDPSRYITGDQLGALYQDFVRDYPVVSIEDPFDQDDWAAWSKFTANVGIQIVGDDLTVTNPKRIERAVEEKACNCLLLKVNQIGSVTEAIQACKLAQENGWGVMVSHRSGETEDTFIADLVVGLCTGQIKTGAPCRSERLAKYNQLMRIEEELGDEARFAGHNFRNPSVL", "experiment": "Cellular thermal shift assay in intact D423 ENO2 glioma cells", "type": "cell-based", "conditions": "100 μM, without inhibitor ~65 °C", "method_in_brief": "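D423 glioma cells overexpressing ENO2, grown in DMEM with 10% FBS, treated one day with 100 μM test compound or vehicle. Trypsinized, PBS-washed, resuspended in PBS at 0.5 × 10^6 cells/mL, heated on a 50–90 °C gradient. Lysed with twice the volume of 20 mM Tris-HCl, 1 mM EDTA, 1 mM β-mercaptoethanol pH 7.4, plus one dry-ice freeze-thaw. Soluble ENO2 followed by immunoblotting.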"}, "[4]": {"test_system": "D423 ENO1-deleted glioma cells", "experiment": "Cell density", "type": "cell-based, human", "conditions": "72 hours", "method_in_brief": "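Cells were seeded at 1 × 10^4 cells/well in 96-well plates and treated the next day. They were then held either under hypoxia (0.1% O2, 5% CO2) or normoxia for 72 h. Cells were fixed in 10% formalin and stained with crystal violet. Dye was extracted with 10% acetic acid and absorbance read at 595 nm.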"}, "Vinculin": {"target": "T1, Vinculin (Homo sapiens, UniProt P18206)", "T1 sequence (P18206 1-1066 isoform P18206-2)": "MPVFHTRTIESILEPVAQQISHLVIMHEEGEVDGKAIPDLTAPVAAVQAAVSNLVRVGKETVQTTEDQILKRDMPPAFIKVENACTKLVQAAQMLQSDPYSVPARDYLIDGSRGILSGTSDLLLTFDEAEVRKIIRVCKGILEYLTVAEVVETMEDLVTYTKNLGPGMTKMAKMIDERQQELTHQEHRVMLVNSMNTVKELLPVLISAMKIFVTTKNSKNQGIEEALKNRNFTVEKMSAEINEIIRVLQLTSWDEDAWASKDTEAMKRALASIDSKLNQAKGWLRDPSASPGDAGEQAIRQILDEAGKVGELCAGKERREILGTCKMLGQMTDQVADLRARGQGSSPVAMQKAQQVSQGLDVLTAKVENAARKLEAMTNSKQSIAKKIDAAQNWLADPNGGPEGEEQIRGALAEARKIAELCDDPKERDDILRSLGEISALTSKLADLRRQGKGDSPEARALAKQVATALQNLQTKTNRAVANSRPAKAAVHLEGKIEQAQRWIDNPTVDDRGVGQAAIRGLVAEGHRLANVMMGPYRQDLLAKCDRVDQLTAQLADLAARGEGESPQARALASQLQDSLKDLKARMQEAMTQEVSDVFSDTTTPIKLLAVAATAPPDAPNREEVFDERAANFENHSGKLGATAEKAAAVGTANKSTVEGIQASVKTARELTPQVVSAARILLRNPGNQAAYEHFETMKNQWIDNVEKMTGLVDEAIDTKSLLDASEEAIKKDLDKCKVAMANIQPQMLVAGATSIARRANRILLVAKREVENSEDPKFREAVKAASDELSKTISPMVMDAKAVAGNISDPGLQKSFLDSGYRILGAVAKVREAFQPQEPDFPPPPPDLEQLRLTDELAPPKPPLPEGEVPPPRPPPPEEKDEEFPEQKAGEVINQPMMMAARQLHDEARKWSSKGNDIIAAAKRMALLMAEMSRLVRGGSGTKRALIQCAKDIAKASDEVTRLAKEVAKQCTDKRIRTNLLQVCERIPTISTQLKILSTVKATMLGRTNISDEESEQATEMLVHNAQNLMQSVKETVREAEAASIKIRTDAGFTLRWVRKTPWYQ", "experiment": "Thermal shift assay, internal control Vinculin", "type": "binding", "conditions": "cell lysates", "method_in_brief": "as §1"}, "Salmonella": {"test_system": "Salmonella", "conditions": "cited from earlier work"}, "[5]": {"test_system": "D423 ENO1-deleted glioma cells", "experiment": "Proliferation", "type": "cell-based, human", "method_in_brief": "as §2"}, "ENO2 [6]": {"target": "T2, ENO2 (Homo sapiens, UniProt P09104)", "T2 sequence (P09104 whole entry)": "as the sequence (P09104 whole entry) above", "experiment": "Ligand-induced thermal shift assay, lysates of D423 overexpressing ENO2", "type": "binding", "conditions": "1 μM inhibitor, cell lysates", "method_in_brief": "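Lysate in 20 mM Tris-HCl, 1 mM EDTA, 1 mM β-mercaptoethanol (pH 7.4), homogenised, sonicated and cleared at 20,000 g for 10 min. Diluted 1:100 in enolase buffer (10 mM KCl, 5 mM MgSO4, 100 mM triethanolamine, pH 7.4). Treated with 1 μM test compound or vehicle, heated at 50–90 °C for 3 min, recentrifuged. ENO2 in supernatant immunoblotted; band intensity plotted versus temperature.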"}, "[7]": {"experiment": "Configurational stability in aqueous solution", "type": "physicochemical"}, "Enolase [8]": {"test_system": "Enolase", "experiment": "Enolase enzymatic activity in vitro", "type": "biochemical"}, "Enolase [9]": {"target": "Enolase (Homo sapiens, UniProt P09104)", "sequence (P09104 whole entry)": "as the sequence (P09104 whole entry) above", "experiment": "Enolase enzymatic activity in vitro", "type": "biochemical"}, "[10]": {"test_system": "D423 ENO1-deleted glioma cells", "experiment": "Mass spectrometric determination of 3-PGA and PEP", "type": "cell-based, human", "conditions": "10 μM and 25 μM, 72 hours", "method_in_brief": "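D423 ENO1-deleted glioma cells and isogenic ENO1-rescued controls were grown in DMEM with 10% FBS. They were treated with vehicle, 10 μM or 25 μM test compound for 72 h. Polar metabolites were extracted with 80% methanol at −80°C and quantified by mass spectrometry to give the 3-PGA/PEP ratio. Each bar is an independently treated culture; comparisons used unpaired two-tailed t-tests with Bonferroni correction.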"}, "[11]": {"test_system": "D423 ENO1-deleted glioma cells", "experiment": "13C-1 glucose isotope tracing", "type": "cell-based, human", "conditions": "10 μM; for conversion of 13C-1 glucose to 13C-3 glycerate: 72 hours", "method_in_brief": "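Glucose-free DMEM supplemented with 10 mM 13C-1 glucose; test compound at 10 μM. Media extracted with 80% methanol at −80 °C, centrifuged, lyophilised, redissolved in D2O and analysed by proton-decoupled 13C NMR. Glycerate was read as the peak at 64 ppm, also expressed as a ratio to 13C-3 lactate. Isogenic ENO1-rescued D423 cells served as comparison.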"}, "ENO2 [12]": {"target": "T2, ENO2", "experiment": "Thermal shift assay, purified recombinant human ENO2", "type": "binding", "conditions": "concentration not stated in the sentence (Supplementary Fig. 6: 1 µM or 25 µM)", "method_in_brief": "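Diluted and treated with test compound or vehicle in enolase assay buffer (10 mM KCl, 5 mM MgSO4, 100 mM triethanolamine, pH 7.4). Heated 50–90 °C for 3 min, spun 20,000 g for 10 min, supernatant ENO2 immunoblotted.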"}, "Staphylococcus": {"test_system": "Staphylococcus", "conditions": "cited from earlier work"}, "[13]": {"test_system": "D423 ENO1-deleted glioma cells", "experiment": "Time course of ATP", "type": "cell-based, human"}, "ENO1-intact glioma cells": {"test_system": "ENO1-intact glioma cells", "experiment": "Toxicity to ENO1-intact cells", "type": "cell-based, human", "conditions": "10 μM, four days"}, "[14]": {"conditions": "2 weeks, YO-PRO-1 positive cells"}}, "data": [{"smiles": "O=C1C(P(=O)(O)O)CC(O)N1O", "note": "(stereo not drawn) [SF2312, (1,5-dihydroxy-2-oxopyrrolidin-3-yl)phosphonic acid]", "values": [{"measurement": "toxicity against Gli56 versus ENO1-intact cell lines", "setting": "[1]", "result": "selective toxicity"}, {"measurement": "effect on thermal stability of Triosephosphate isomerase", "setting": "[2]", "result": "Neither PhAH nor SF2312 affected the thermal stability"}, {"measurement": "concentration inhibiting proliferation", "setting": "[3]; 2 weeks treatment course, ectopically re-expressing ENO1", "result": "above 200 μM"}, {"measurement": "concentration at which induction of cell death is seen", "setting": "[3]; [14]", "result": 400, "unit": "µM"}, {"measurement": "antibiotic activity", "setting": "E. coli", "result": "weak activity"}, {"measurement": "antibiotic activity", "setting": "fungi", "result": "no activity"}, {"measurement": "shift of the thermal melting curve of ENO2 in intact glioma cells", "setting": "Enolase 2", "result": "~ 15 °C"}, {"measurement": "concentrations at which cells were essentially eradicated", "setting": "[4]; hypoxia (0.1% O2)", "result": "> 6.25", "unit": "µM"}, {"measurement": "eradication of cells", "setting": "[4]; normoxia, 100 μM inhibitor", "result": "no eradication was observed"}, {"measurement": "effect on thermal stability of Vinculin", "setting": "Vinculin", "result": "Neither PhAH nor SF2312 affected the thermal stability"}, {"measurement": "antibiotic activity", "setting": "Salmonella", "result": "strong activity"}, {"measurement": "concentration inhibiting proliferation", "setting": "[5]; 2 weeks treatment course", "result": "low μM range"}, {"measurement": "concentration at which induction of cell death starts", "setting": "[5]; [14]", "result": 12.5, "unit": "µM"}, {"measurement": "shift in the thermal denaturation of ENO2", "setting": "ENO2 [6]", "result": "~ 9.5 °C"}, {"measurement": "melting temperature (Tm) of ENO2", "setting": "ENO2 [6]; without inhibitor ~63 °C", "result": "~ 72.5 °C"}, {"measurement": "stability of stereocenters", "setting": "[7]", "result": "both stereocenters underwent spontaneous epimerization"}, {"measurement": "type of inhibitor (on/off rate)", "setting": "Enolase [8]; order of addition of inhibitor and substrate", "result": "slow-on/slow-off inhibitor"}, {"measurement": "kinetics with respect to substrate 2-PGA", "setting": "Enolase [9]; ENO2, at IC50", "result": "non-competitive kinetics"}, {"measurement": "kinetics with respect to substrate 2-PGA", "setting": "Enolase [9]; ENO2, at higher concentrations of inhibitor", "result": "competitive kinetics"}, {"measurement": "ratio of 3-PGA/PEP", "setting": "[10]", "result": "dramatic increase"}, {"measurement": "conversion of 13C-1 glucose to 13C-3 glycerate", "setting": "[11]", "result": "dramatically increases"}, {"measurement": "glucose consumption and lactate production in media", "setting": "[11]; four days, 13C-1 glucose, D423 and Gli56 ENO1 deleted cells", "result": "profound inhibition of glucose consumption"}, {"measurement": "stabilization of recombinant human ENO2 (shift of thermal denaturation curve)", "setting": "ENO2 [12]", "result": "~ 12 °C"}, {"measurement": "antibiotic activity", "setting": "Staphylococcus", "result": "strong activity"}, {"measurement": "time after initiation of treatment at which declines in ATP occurred", "setting": "[13]", "result": 8, "unit": "h"}, {"measurement": "toxicity", "setting": "ENO1-intact glioma cells", "result": "non-toxic"}]}, {"smiles": "O=C1C(P(=O)(O)O)CCN1O", "note": "(stereo not drawn) [deoxy-SF2312, 1-hydroxy-2-oxopyrrolidin-3-ylphosphonic acid]", "values": [{"measurement": "IC50", "setting": "Enolase [8]; read-out: IC50 as an enolase inhibitor", "result": "~2000", "unit": "nM"}, {"measurement": "kinetics with respect to substrate 2-PGA", "setting": "Enolase [9]; ENO2 (Fig. 1d)", "result": "clear competitive kinetics"}]}, {"smiles": "O=C(CP(=O)(O)O)NO", "note": "[PhAH, Phosphonoacetohydroxamate, reference compound]", "values": [{"measurement": "toxicity against Gli56 versus ENO1-intact cell lines", "setting": "[1]", "result": "selective toxicity"}, {"measurement": "effect on thermal stability of Triosephosphate isomerase", "setting": "[2]", "result": "Neither PhAH nor SF2312 affected the thermal stability"}, {"measurement": "shift of the thermal melting curve of ENO2 in intact glioma cells", "setting": "Enolase 2", "result": "~ 6 °C"}, {"measurement": "concentration at which potentiation of toxicity by hypoxia is evident", "setting": "[4]; hypoxia vs normoxia", "result": 200, "unit": "µM"}, {"measurement": "effect on thermal stability of Vinculin", "setting": "Vinculin", "result": "Neither PhAH nor SF2312 affected the thermal stability"}, {"measurement": "shift in the thermal denaturation of ENO2", "setting": "ENO2 [6]", "result": "~ 6 °C"}, {"measurement": "conversion of 13C-1 glucose to 13C-3 glycerate", "setting": "[11]", "result": "to a lesser extent"}, {"measurement": "stabilization of recombinant human ENO2 (shift of thermal denaturation curve)", "setting": "ENO2 [12]", "result": "~ 6 °C"}]}]}
